# Assay outcomes deposited in PubChem BioAssay by Johns Hopkins Ion Channel Center.
# MrgX1 antag: antagonists of human MrgX1 receptor. 1.3% of 310,000 active. Q96LB2. AID 588676. MRGX1-HEK293 calcium flux, Fluo-4, BAM8-22 antagonism; hits give low values. B-score at 10 µM;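 active = calcium-response B-score plate-corrected more than 3 library SD below zero, starting fluorescence within 5 deviations, no agonist response on first addition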;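 note: peak minus trough fluorescence over baseline after final BAM8-22 challenge near maximal dose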
# Target sequence (Q96LB2 whole entry, looked up): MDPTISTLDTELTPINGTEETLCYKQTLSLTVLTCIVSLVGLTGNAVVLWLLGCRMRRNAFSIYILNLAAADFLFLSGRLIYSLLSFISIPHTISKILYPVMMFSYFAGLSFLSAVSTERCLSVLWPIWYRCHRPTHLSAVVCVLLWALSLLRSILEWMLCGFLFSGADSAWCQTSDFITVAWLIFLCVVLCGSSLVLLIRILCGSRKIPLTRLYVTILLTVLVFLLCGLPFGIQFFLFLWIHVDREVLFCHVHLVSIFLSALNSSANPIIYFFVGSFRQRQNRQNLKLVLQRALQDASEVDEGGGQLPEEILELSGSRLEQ
# RGS4 pot: RGS4 potentiation or activation | 0.92% of 310,000 active | B-score at 10 µM | HEK293 M3R/inducible RGS4, carbachol calcium flux Fluo4; hits give low values;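 active = B-score of the integrated calcium signal more than 4 SD below the library mean, with starting fluorescence not abnormally high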;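 note: negative B-score means reduced calcium response which marks RGS4 activation or potentiation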
#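 Test system: HEK293 cells with stable M3R and inducible RGS4; also added: carbachol at ECmax as muscarinic agonist stimulus; schedule: dye loading 30 min 37 °C, buffer rest 30 min RT; technique: kinetic calcium fluorescence imaging with Fluo4-AM dye, 2 µM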
# MrgX1 agonist: agonists of human MrgX1 receptor; Q96LB2; B-score at 10 µM; 0.44% of 310,000 active; AID 588627; MrgX1-HEK293 cells, Fluo-4 calcium fluorescence, agonist mode; hits give high values;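 active = calcium response B-score plate-corrected fluorescence ratio at least 3 library SD, with starting fluorescence B-score inside 5 SD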
#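 Assay system: MrgX1-expressing HEK293 cells / Amount: fifteen thousand cells per well / Doses: test compound in the initial addition of three / Timing: cells plated overnight, dye loaded 0.5 h 37 °C, 0.5 h room temperature / Technique: kinetic calcium dye fluorescence, Fluo-4 NW / Control set: positive and negative controls per plate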
# MrgX1 allo act: human MrgX1 positive allosteric modulation, primary screen; Q96LB2; MrgX1-HEK293, Fluo-4 calcium flux, FDSS; hits give high values; AID 588675; 0.63% of 310,000 active; B-score at 10 µM;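 active = plate-corrected calcium response at least 3 library SD above typical, normal starting fluorescence, not activating the receptor alone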;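 note: compound read alongside a low EC10 to EC30 dose of BAM8-22 agonist; peak minus trough fluorescence over baseline measured at the second addition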
# RGS4 inh: inhibitors of human RGS4 | P49798 | HEK293 M3R/RGS4 inducible, Fluo-4 calcium flux; hits give high values; triggered by carbachol at its EC20 | B-score at 10 µM | 0.45% of 310,000 active | AID 463165;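 active = B-score, a plate-corrected calcium signal, over three deviations above library mean, with baseline fluorescence within five deviations of library mean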;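 note: RGS4 expression induced by doxycycline in cells with stable M3 receptor; B-score is computed from the integrated fluorescence ratio over baseline after carbachol; higher B-score means a larger calcium signal and so more RGS4 inhibition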
# Target sequence (P49798 whole entry, looked up): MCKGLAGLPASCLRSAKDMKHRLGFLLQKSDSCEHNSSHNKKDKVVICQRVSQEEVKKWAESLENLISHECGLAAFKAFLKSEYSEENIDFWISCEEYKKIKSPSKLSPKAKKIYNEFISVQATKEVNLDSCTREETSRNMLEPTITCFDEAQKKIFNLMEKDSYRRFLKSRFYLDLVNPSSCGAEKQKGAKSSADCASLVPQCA
# Numbers without * were called inactive; i = inactive; / = no result shown. A selection: hits, their analogues and other compounds. The true share with any hit is near 3.5%.
SMILES,MrgX1 antag,RGS4 pot,MrgX1 agonist,MrgX1 allo act,RGS4 inh
Cc1cc2cc(CCNC(=O)c3ccc(Br)o3)c(=O)[nH]c2cc1C,i,i,i,i,i
Cc1c(C(=O)NCc2cccnc2)oc2ccc(S(=O)(=O)N3CCC4(CC3)OCCO4)cc12,i,i,i,i,i
COc1ccc(/C=C2\OC(=S)N(C)C2=O)cc1,i,i,i,i,i
N#C/C(=C/c1ccc(N2CCCCCC2)o1)c1ccc(Cl)cc1,i,i,i,6.47*,i
Cc1ccccc1CN1CCN(CCCc2ccccc2)C(CCO)C1 (stereo not given),i,i,i,i,i
c1ccc(CSc2nnc(Cc3ccccc3)o2)cc1,i,i,i,i,i
O=C1C=C(N2CCCCCC2)C(=O)N1c1ccc(Cl)cc1,i,-7.05*,i,i,i
CCSc1nsc(NC(=O)Nc2ccc(F)cc2F)n1,i,i,i,i,i
COc1cc(OC)c(NC(=S)Nc2cc(Cl)cc(Cl)c2)cc1Cl,-4.7*,i,i,i,i
Oc1ccccc1C1=Nc2nc3ccccc3n2C(c2ccccc2)C1 (stereo not given),i,i,i,16.8*,i
O=c1c2ccccc2nc(/C=C/c2ccc([N+](=O)[O-])cc2)n1CCCO,i,i,i,i,i
CCCCC1=CC2=C(c3ccco3)C(=O)C(C)(OC(=O)c3ccc(OC)cc3)C(=O)C2=CN1Cc1ccc2c(c1)OCO2 (stereo not given),i,i,i,i,i
CC[C@@H](C)[C@H](NC(=O)OC(C)(C)C)c1nnc(S(=O)(=O)Cc2cc(C)ccc2C)o1,i,i,i,7.07*,i
CN(C)CC(=O)N1c2ccccc2CCc2ccc(NC(=O)c3ccc(N)cc3)cc21,i,i,i,i,i
CCCCNC(=O)CCCCCn1c(=O)[nH]c2cc(C(=O)OC)ccc2c1=O,i,i,i,13.6*,i
COc1ccc(C(=O)NCC(=O)c2ccccc2)cc1,i,i,i,i,i
CCC1CCCCN1C(=O)/C=C/c1ccc2c(c1)OCO2 (stereo not given),i,i,i,i,i
CC1CCCCC1Nc1ncnc2sccc12 (stereo not given),i,i,i,i,i
COc1ccc(C2CC(C(F)(F)F)n3nc(CO)c(Cl)c3N2)cc1OC (stereo not given),i,i,i,i,i
Clc1ccc(CSc2cc3c(nn2)-c2ccccc2CC3)cc1Cl,i,-8.07*,i,i,i
CCOC(=O)c1c(S(=O)(=O)NCC(=O)Nc2ccc(F)cc2)c(C)n(C)c1C,i,i,i,i,i
COc1ccc(CNC(=O)c2ccc(Cn3cc(Br)cn3)o2)cc1,i,i,i,i,i
Cc1cccc2sc(N(CCCN(C)C)C(=O)c3ccc(Cl)s3)nc12,i,-8.33*,i,i,i
Cc1cc(OC(=O)c2ccccc2[N+](=O)[O-])c([N+](=O)[O-])c(=O)[nH]1,i,i,i,i,i
CCC(C)(C)NC(=O)C(c1ccc(F)cc1)N(Cc1cccc(OC)c1)C(=O)c1cnccn1 (stereo not given),i,i,i,i,i
SMILES,MrgX1 antag,RGS4 pot,MrgX1 agonist,MrgX1 allo act,RGS4 inh
Cc1cn2nc(N)c3ccccc3c2n1,i,/,i,i,/
CCOc1ccccc1CN1CCCC(C(=O)Nc2cccc(-n3cccn3)c2)C1 (stereo not given),i,-7.01*,i,i,i
O=C(NC(=O)c1ccccc1O)c1ccc2c(c1)CCO2,i,i,i,i,i
CCOC(=O)c1cnc2c(C(=O)OC)cccc2c1NCc1cccnc1,i,-7.01*,i,i,i
C=CC[n+]1c(-c2ccc(Cl)cc2Cl)csc1Nc1c(C)n(C)n(-c2ccccc2)c1=O,i,i,27.8*,i,i
COc1ccc(CNC(=O)C(c2cccs2)N(Cc2ccco2)C(=O)Cc2cccs2)cc1 (stereo not given),i,-7.36*,i,i,i
COC(=O)C1(C(=O)OC)NOC2C(=O)N(c3ccccc3)C(=O)C21 (stereo not given),-5.71*,i,i,i,i
O=C(NCCN1C(=O)S/C(=C\c2ccccc2F)C1=O)C1CCN(S(=O)(=O)c2cccs2)CC1,-8.86*,i,i,i,i
COc1cc(C(=O)OCc2cc(=O)oc3c(C)c(C)ccc23)ccc1OC(F)F,i,i,i,i,i
CCOC(=O)C1CCCN(C(=O)/C(=C/c2ccco2)NC(=O)c2ccccc2)C1 (stereo not given),i,-7.03*,i,i,i
CN1/C(=C/C=C(/C#N)C(N)=O)C(C)(C)c2ccccc21,i,i,32.8*,i,i
CCOC(=O)c1cnc2sc3c(n2c1=O)CCCC3,-5.18*,/,i,i,/
CN(Cc1nccn1C)C(=O)CC1C(=O)NCCN1Cc1cccc(Oc2ccccc2)c1 (stereo not given),-5.17*,i,i,i,i
CC(Oc1ccc(Cl)cc1Cl)c1nc(-c2ccc(NC(=O)c3ccncc3)cc2)no1 (stereo not given),-5.25*,i,i,i,i
Clc1ccc2c(NCc3ccccc3)ccnc2c1,i,i,31.9*,i,i
CCC1Oc2ccccc2N(CC(=O)NCCCN2CCN(Cc3ccccc3)CC2)C1=O (stereo not given),-5.32*,i,i,i,i
COCCCNC(=O)CN(c1cc(Cl)ccc1OC)S(C)(=O)=O,i,i,i,i,i
COc1cc(/C=C2\SC(=S)N(NC(=O)c3ccccc3O)C2=O)ccc1O,i,i,40.2*,i,i
Cc1ccc(C2NC(c3ccc(C)cc3)C(C)C(=NO)C2C)cc1 (stereo not given),i,i,i,11.6*,i
CCOC(=O)C(=Cc1c[nH]c2ccc(S(=O)(=O)N(C)C)cc12)C(=O)OCC,i,i,i,6.74*,i
O=C(O)c1cccc(-c2ccc(/C=C3/SC(=Nc4ccccc4)N(Cc4cccnc4)C3=O)o2)c1,-5.08*,i,i,i,i
Cc1cc(C2=NNC(=NC3CC3)SC2)c(C)n1Cc1ccco1,i,/,i,i,/
COc1cccc(Nc2ncnc3sccc23)c1,i,i,i,i,i
NC(=S)NN=C1C2CC3CC(C2)CC1C3,i,i,i,8.59*,i
